Experimental data collected from several papers.
Lines come from different studies, so protocols differ.
Medium: plasma

SMILES | test system | setting | Tmax [h]
N#Cc1[nH]nnc1-c1cccc(OCc2cc(C(F)(F)F)ccc2C(F)(F)F)c1 | male Sprague-Dawley rat | oral, 10 mg/kg | 1.3
C[C@H](Nc1ncnc2[nH]cnc12)c1cc2cccc(Cl)c2c(=O)n1-c1ccccc1 | male Wistar rat | oral, 25 mg/kg, single dose | 2
O=C(Nc1cc(F)c(F)c(F)c1)c1ccc(F)c(S(=O)(=O)NCc2cccc(B(O)O)c2)c1 | male Sprague-Dawley rat | oral, 20 mg/kg | 0.38
CNCc1cc(-c2ccccc2F)n(S(=O)(=O)c2cccnc2)c1 | male Sprague-Dawley rat | oral, 10 mg/kg | 1
Cc1c(-c2ccccc2)cccc1N1C(=O)c2cc(CN[C@H](C(=O)O)C(C)O)c(OCc3cccc(C#N)c3)cc2C1=O (some centres unmarked) | Sprague-Dawley rat | intravenous, 5 mg/kg | 0.08
COc1cc(/C=C/C(=O)CC(=O)/C=C/c2ccc(O)c(OC)c2)ccc1O | male Sprague-Dawley rat | oral, 100 mg/kg | 0.167
Cl.Clc1ccc2c(c1)nc(N1CCNCC1)n2Cc1ccccc1 | rat | oral, 5 mg/kg | 0.08
CCc1cc(C(=O)NC)c2nccc(N3CCc4c(cc(Cn5ccnc5)cc4-c4cn(C)nc4C(F)(F)F)C3=O)c2c1 | male Sprague-Dawley rat | oral, 50 mg/kg | 1.7
O=C(O)CCS(=O)(=O)O | male Sprague-Dawley rat | intravenous, 10 mg/kg | 0.083
CCc1cc(OC)c2nccc(N3CCc4c(cc(Cn5ccnc5)cc4-c4cn(C)nc4C(F)(F)F)C3=O)c2c1 | male Sprague-Dawley rat | oral, 50 mg/kg | 1.7
C=CC(=O)N1CC2CC(n3nc(-c4ccc(C(=O)Nc5ccccn5)cc4)c4c(N)ncnc43)CC2C1 (centres unmarked) | male Wistar rat | oral, 3 mg/kg | 0.25
COc1nc(-c2cc(C)c(N[C@@H](C)c3cc(F)cc(F)c3)nn2)ccc1-n1cnc(C)c1 | male Sprague-Dawley rat | intravenous, 1 mg/kg, single dose | 0.083
N#Cc1[nH]nnc1-c1cc(Cl)cc(/C=C/c2cccc(C(F)(F)F)c2)c1 | male Sprague-Dawley rat | oral, 10 mg/kg | 5.3
CC[C@H](C)[C@H](NC(=O)[C@H](Cc1ccccc1)NC(=O)[C@H](CCC(=O)O)NC(=O)[C@H](CCCNC(=N)N)NC(=O)[C@H](C)NC(=O)[C@H](C)NC(=O)[C@H](CCC(N)=O)NC(=O)[C@H](CCC(=O)O)NC(=O)[C@H](CCC(=O)O)NC(=O)[C@H](CC(C)C)NC(=O)[C@H](Cc1ccc(O)cc1)NC(=O)[C@H](CO)NC(=O)[C@H](CO)NC(=O)[C@@H](NC(=O)[C@H](CC(=O)O)NC(=O)[C@H](CO)NC(=O)[C@@H](NC(=O)[C@H](Cc1ccccc1)NC(=O)[C@@H](NC(=O)CNC(=O)[C@H](CCC(=O)O)NC(=O)[C@H](C)NC(=O)CCc1c[nH]cn1)[C@@H](C)O)[C@@H](C)O)C(C)C)C(=O)N[C@@H](C)C(=O)N[C@@H](Cc1c[nH]c2ccccc12)C(=O)N[C@@H](CC(C)C)C(=O)N[C@H](C(=O)N[C@@H](CCCNC(=N)N)C(=O)NCC(=O)N[C@@H](CCCNC(=N)N)C(=O)N[C@@H](CCCCNC(=O)COCCOCCNC(=O)COCCOCCNC(=O)CC[C@H](NC(=O)CCCCCCCCCCCCCCCCC(=O)O)C(=O)O)C(=O)O)C(C)C | rat | subcutaneous, 20 nmol/kg | 10
N#Cc1ccc(Nc2nc(N)cc(Oc3c(F)cc(-c4ccc(C#N)cc4)cc3F)n2)cc1 | Sprague-Dawley rat | intravenous, 1 mg/kg | 0.08
Cc1cc(Nc2ccc(C(F)(F)F)nc2)n2nc(C(C)(F)F)nc2n1 | rat | oral, 200 mg/kg | 12
CNCc1cc(-c2ccccc2F)n(S(=O)(=O)c2cccnc2)c1 | Sprague-Dawley rat | oral, 10 mg/kg | ~1.1
